Measured values taken from PubChem BioAssay.
A number with no mark means an inactive call.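 Rule for the calls: active = growth inhibition above 25% in both replicates, a cutoff set 3 SD above the mean; inconclusive = above 25% in only one replicate; inactive = the rest.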

Experiment: S. cerevisiae growth inhibition in permissive medium (OD615), pilot counter-assay for S. cerevisiae lifespan shortening project, permissive growth control (AID 705)
Settings: OD615, 24 h, at 10 µM, stronger effect = higher value
Procedure, shortened: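 System – S. cerevisiae with engineered DeaD lifespan system · Buffer or medium – SC raffinose/galactose permissive medium · Schedule – cells pre-grown 4 h, then 24 h compound exposure, 30 °C humidified · Technique – culture turbidity as optical density at 615 nm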
CC1(C(=O)NCc2cccnc2)CCC(=O)N1Cc1cccs1 (stereo not given) gave a growth inhibition of -2.29%. With C=CCOC(=O)C1=C(C)NC(C)=C(C(=O)OCC=C)C1c1ccc(O)cc1 the growth inhibition was -6.92%. With C=CCNC(=O)c1ccc(C)cc1Cl the growth inhibition was -13.3%. Work on c1cncc(-c2noc(-c3ccco3)n2)c1 yielded a growth inhibition of -5.2%. Molecule O=C(O)C1C2C=CC(C2)C1C(=O)NCCc1cccc(Cl)c1 (stereo not given) has a growth inhibition of -2.6%. Molecule O=C1c2oc3ccc(F)cc3c(=O)c2C(c2cccc(O)c2)N1CCCN1CCOCC1 (stereo not given) has a growth inhibition of -6.24%. Molecule COc1cc(Nc2cc(C)nc3nc(C)nn23)cc(OC)c1OC has a growth inhibition of 2.3%. With CNC(=O)c1ccsc1NC(=O)c1ccc(Cl)s1 the growth inhibition was -0.67%. Work on C=CCSC1=C(C#N)C(c2ccc(OCC)cc2)CC(=O)N1 (stereo not given) yielded a growth inhibition of -11.9%. O=C(NC1CCCCCC1)C1CCN(S(=O)(=O)c2cccc3cccnc23)CC1 gave a growth inhibition of 8.96%. CC(C)NC(=O)CCCc1ccccc1 showed a growth inhibition of -8%. In the case of Cc1nc2ccc(NC(=O)c3ccc(S(=O)(=O)N4CCOCC4)cc3)cc2s1, the growth inhibition is reported as -2.22%. Molecule Cc1cc(Nc2cc(C)on2)n2ncnc2n1 has a growth inhibition of 2.33%. O=C1C2CCCN2C(c2ccc(Br)cc2)N1c1ccc(F)cc1 (stereo not given) showed a growth inhibition of -4.66%. Molecule Cc1cc(NC(=O)CSc2nnc(C)c(=O)[nH]2)no1 has a growth inhibition of -0.975%. Molecule CCOC(=O)C(C)Sc1nnc(Cc2cc(=O)[nH]c(=O)[nH]2)n1-c1ccc(OCC)cc1 (stereo not given) has a growth inhibition of 2.12%. Molecule CCOc1ccc(N(CC(=O)O)S(=O)(=O)c2ccc(OC)c(OC)c2)cc1 has a growth inhibition of -8.3%. Molecule O=C(CSc1nnnn1-c1cccc2c1CCCC2)N1CCOCC1 has a growth inhibition of -3.82%. CS(=O)(=O)N1CCN(c2nc(-c3ccc(F)cc3)cs2)CC1 gave a growth inhibition of -4.7%. For CN1CCN(c2ccccc2NC(=O)C(Cc2ccccc2)n2cccc2)CC1 (stereo not given), the growth inhibition was -7.49%. Molecule O=C(Nc1cccnc1)c1ccccc1F has a growth inhibition of -7.93%. COc1ccccc1NC(=O)CSc1nnc(-c2ccccn2)n1Cc1ccco1 gave a growth inhibition of -3.73%. Cc1cccn2cc(CCNC(=O)c3ccc(Br)o3)nc12 gave a growth inhibition of -8.18%. In the case of Cc1ccccc1-n1nc(-c2ccc(N)cc2)cc1N, the growth inhibition is reported as 3.39%. Work on COc1ccc(-c2noc(Cc3ccccc3OC)n2)cc1 yielded a growth inhibition of -15.1%. In the case of COc1cccc(C(c2sc3ncnn3c2O)N2CC(C)OC(C)C2)c1 (stereo not given), the growth inhibition is reported as 4.48%. C=CCn1c(O)c(C2=c3ccccc3=NC2=O)s/c1=N/c1nccs1 showed a growth inhibition of -9.64%. With O=C(O)C1CCCCC1C(=O)NCc1cn2ccccc2n1 (stereo not given) the growth inhibition was -16.1%. Work on Cn1c(C(=O)N2CCN(C(=O)c3ccco3)CC2)cc2c(=O)n(C)c3ccccc3c21 yielded a growth inhibition of -3.88%. CCOc1ccc2[nH]cc(S(=O)(=O)c3ccc(F)cc3)c(=O)c2c1 gave a growth inhibition of -4.64%. Molecule Cc1ccc(C)c(C(=O)CSc2n[nH]c(C)n2)c1 has a growth inhibition of 0.045%. Work on Cc1cccc(Cn2c(N3CCCCC3C)nc3c2c(=O)[nH]c(=O)n3C)c1 (stereo not given) yielded a growth inhibition of -17.5%. Molecule Cc1nnc(SCC(=O)N2CCOCC2)n1C has a growth inhibition of -6.97%. N#CC1=C(N)Oc2n[nH]c(-c3ccccc3)c2C1c1cccc(OC(=O)N2CCOCC2)c1 (stereo not given) showed a growth inhibition of -12.4%. Molecule CCOc1cc(-c2nc(-c3ccncc3)no2)cc(OCC)c1OCC has a growth inhibition of -5.04%. CC(=O)Nc1nnc(C)s1 showed a growth inhibition of -17%. In the case of CSC1=NCCN1C(=O)c1ccc(S(=O)(=O)N2CCOCC2)cc1, the growth inhibition is reported as 3.77%. With CCCC(NS(=O)(=O)c1ccc(OC)cc1)C(=O)O (stereo not given) the growth inhibition was -8.86%. In the case of CCOC(=O)Cn1c(=O)oc2cc(S(=O)(=O)Nc3ccc(F)cc3)ccc21, the growth inhibition is reported as -7.54%. In the case of CNC(=O)c1c(NC(=O)c2nc3ccccc3s2)sc2c1CCC2, the growth inhibition is reported as 1.6%.
